Rows were chosen to be rich in hits. Some 4.2% of all compounds tested hit in one or more screens of this group.
AI-2 QS modul: modulators of Vibrio harveyi AI-2 quorum sensing system; Vibrio harveyi JMH597 AI-2 luminescence/OD600 ratio, 9 h; stronger effect = lower value; strain lacks LuxN and CqsS sensors; 0 = neutral-control median; 300,000 compounds, 0.4% hits; activity change, % at 7.5 µM; in the data active means activity change below about -75%, passing the limit was not always enough; inconclusive means no clear call, values can overlap the other calls;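 further: luminescence divided by OD600 gain over 9 h not by final OD600 alone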
KCNQ1 block: inhibitors of human KCNQ1 potassium channel. AID 2642. P51787. B-score at 10 µM. CHO-K1 KCNQ1, FluxOR thallium flux fluorescence; stronger effect = higher value. 310,000 compounds, 1.3% hits;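 active means compounds whose thallium flux B-score, printed positive for inhibition, exceeds three library SD while starting fluorescence stays within three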;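 further: channel opened by potassium depolarization with thallium stimulus after 20 min compound exposure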
KCC2 mod: modulates chloride dependent transport by human KCC2; AID 1456; KCC2 cells, thallium flux FluoZin-2 fluorescence; 190,000 compounds, 2.2% hits; Q9H2X9; B-score of Tl+ flux slope (higher = more flux/activation; lower = inhibition) at 10 µM;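 active means thallium flux slope and its plate-corrected score both differing from the plate sample mean at a set confidence after two filtering rounds, in either direction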;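 further: slope of fluorescence scaled to starting intensity during 10 to 20 s after thallium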
SUMO Mot1 rescue: SUMOylation pathway inhibition by Mot1-301 growth rescue; S. cerevisiae Mot1-301 growth rescue, ATP luminescence, 38.5C; percent above DMSO median, 100 means doubled; growth rescue, % at 18.8 µM; 320,000 compounds, 1% hits; AID 2716;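 active means every valid replicate shows activation above 250% relative to neutral control wells; inactive means the rest, any valid replicate at or below 250%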;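 further: OY570 slx delta 5 strain wells were the positive control but not used for scaling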
KCNQ1 pot: potentiators or activators of human KCNQ1 potassium channel; CHO-K1 KCNQ1, thallium flux FluxOR fluorescence; stronger effect = higher value; AID 2648; B-score at 10 µM; 310,000 compounds, 0.35% hits; P51787;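 active means fluorescence ratio B-score, a plate-corrected score, at least three library SD, with initial intensity B-score within 5 SD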
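Assay system: CHO-K1 cells stably expressing KCNQ1. Medium: assay buffer for compound exposure, DMSO matched across wells. Timing: 37 °C overnight plating, 90-min dark dye load, 20-min compound pretreatment. Signal: kinetic FluxOR fluorescence, 10 s baseline plus 110 s post-stimulus.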
hERG rescue: shields human hERG channel from block by proarrhythmic agents | Q12809 | CHO-hERG, FluxOR thallium flux, dofetilide IC70 present | activation (rescue from dofetilide block), less the hit threshold, % at 10 µM | 310,000 compounds, 0.51% hits | AID 1511;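 active means activation above the mean of controls blocked by dofetilide plus 5 SD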;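 further: thallium influx through hERG after potassium depolarization seen as dye fluorescence rise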
JMH597 growth rt: retest Vibrio harveyi JMH597 growth inhibition; shares compounds with AI-2 QS modul; OD600 absorbance, 9 h; lacks LuxN and CqsS sensors; growth inhibition, % at 7.5 µM; 750 compounds, 1% hits;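 active means every replicate shows growth inhibition above 50%; inconclusive means at least half, but not all, replicates pass that cutoff; inactive means fewer than half of replicates pass it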
BB721 const-QS lum: retest counter-screen: BB721 constitutive quorum sensing luminescence decrease. shares compounds with AI-2 QS modul. Vibrio harveyi BB721 luminescence, 9 h. inhibition, % at 7.5 µM. 750 compounds, 95% hits. AID 2727;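 active means inhibition above about 80% in every replicate, not just on average, limit read from the data; inconclusive means at least half of replicates past the limit, but not all; inactive means fewer than half of replicates past the limit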
BB721 growth rt: retest: inhibitors of Vibrio harveyi BB721 growth; shares compounds with AI-2 QS modul; OD600 absorbance, 9 h; growth inhibition, % at 7.5 µM; 750 compounds, 3% hits;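 active means every replicate shows growth inhibition above 50%; inconclusive means at least half but not all replicates above 50% inhibition; inactive means under half of replicates above 50% inhibition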
JMH597 AI-2 mod: Vibrio harveyi AI-2 signaling luminescence modulation – JMH597 strain, confirmation; shares compounds with AI-2 QS modul; Vibrio harveyi JMH597 AI-2 quorum sensing luminescence, 9 h; luxN and CqsS knockout, AI-2 only; inhibition, % at 7.5 µM; 750 compounds, 97% hits;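 active means every replicate shows more than 75% inhibition of signal versus neutral control wells; inconclusive means half to three quarters of replicates exceed 75% inhibition; inactive means fewer than half of replicates exceed 75% inhibition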
Active calls of the source: *; i = inactive; ? = inconclusive; . = no result given.

SMILES	AI-2 QS modul	KCNQ1 block	KCC2 mod	SUMO Mot1 rescue	KCNQ1 pot	hERG rescue	JMH597 growth rt	BB721 const-QS lum	BB721 growth rt	JMH597 AI-2 mod
O=C(Nc1ccc(Oc2ccccc2)cc1)C1CC1	-87*	i	.	96	i	-9	23	98*	59*	96*
O=C(Cn1cnc2ccccc2c1=O)Nc1ccc(S(=O)(=O)N2CCCC2)cc1	-97*	i	-1.3	42	i	-10	-9	100*	0	100*
c1ccc(OCc2nnc(-c3ccccc3)o2)cc1	-88*	i	-0.29	.	i	-15	14	97*	27	97*
Cc1cc(NC(=O)CN2C(=O)c3ccccc3C2=O)no1	?	i	1.4	-3	i	-6	-2	84*	-5	87*
COc1ccc(CNC(=O)CN(Cc2ccc(C)cc2)C(=O)c2csnn2)cc1	2	i	.	25	i	-3	.	.	.	.
CCN1CCCC1CN(Cc1cc2cc(C)cc(C)c2[nH]c1=O)C(=O)Nc1ccccc1OC (stereo not given)	13	i	.	-8	i	-11	.	.	.	.
COc1ccc(/C=C(/NC(=O)c2ccc(OC)c(OC)c2)C(=O)NCCCn2ccnc2)cc1	24	i	.	-17	i	-1	.	.	.	.
O=C(Cc1ccc(Cl)cc1)N/N=C/c1cccs1	?	i	0.18	18	i	-8	25	89*	18	90*
COCc1c(C(=O)NC(C)c2ccc(S(N)(=O)=O)cc2)oc2ccccc12 (stereo not given)	28	i	.	1	i	-3	.	.	.	.
Cc1ccsc1/C=N/Nc1ccc(C(=O)O)cc1	-91*	i	.	0	i	-7	40	98*	65*	99*
O=C(Cc1ccc(Br)cc1)Nc1ccc(S(=O)(=O)NCC2CCCO2)cc1 (stereo not given)	-96*	i	-0.47	-2	i	-7	31	99*	-173	99*
COc1ccc(Cn2c(=S)[nH]c3cc(OC)c(OC)cc3c2=O)cc1	2	i	5.6	-5	i	-4	.	.	.	.
O=C(CN1C(=O)c2ccccc2S1(=O)=O)Nc1ccc(S(=O)(=O)N2CCCCC2)cc1	-85*	i	-1.4	17	i	-9	42	96*	39	98*
Cc1n[nH]c(C)c1S(=O)(=O)N1CCCC(C(=O)NC2CCCCC2)C1 (stereo not given)	23	i	0.55	229	i	-5	.	.	.	.
Cc1cccc(NC(=O)CCN2C(=O)c3ccccc3C2=O)c1	?	i	.	-3	i	-1	-5	88*	1	92*
O=C(N/N=C/c1ccc([N+](=O)[O-])s1)c1ccccc1Br	.	i	0.9	-25	i	-9	.	.	.	.
CCOC(=O)Nc1ccc(Oc2ccccc2)cc1	-95*	i	0.42	-10	i	-2	25	99*	26	99*
N#Cc1nc(-c2ccc(F)cc2)oc1NCc1cccc2c1OCO2	?	i	0.45	-19	i	-3	3	89*	-10	93*
CCN1C(=O)/C(=C/c2ccc(OC)c(OC)c2)N=C1SCC(=O)NCc1ccco1	20	i	0.58	4	i	-7	.	.	.	.

Source: PubChem (several laboratories)
